# Assay results: ChEMBL document CHEMBL1153547, “Rifampin inhibits prostaglandin E2 production and arachidonic acid release in human alveolar epithelial cells” (Antimicrob Agents Chemother, 2007)
# Calls of active or inactive are those of the source. The calls are words filed in the database; no cut-off is given here.
# Key:
# [1] = test system: A549; assay: Immunomodulatory effect in human A549 cells assessed as inhibition of Ca2+ ionophore A23187 stimulated-[3H]arachidonic acid release measured after 2 hrs of A23187 challenge by liquid scintillation counting; assay type: functional
# [2] = test system: A549; assay: Immunomodulatory effect in human A549 cells assessed as reduction in IL-1-beta-induced [3H]arachidonic acid release at 10 to 100 ug/ml measured after 4 hrs of IL1-beta challenge by liquid scintillation counting; assay type: functional, cell-based
# Procedure, shortened: (§1)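 A549 cells (2 x 10^6 per 3-cm plate), grown 24 h, labeled 4 h with [3H]AA at 0.5 µCi/ml in serum-free medium, then washed five times. Incubated in serum-free medium with 1 mg/ml BSA plus IL-1ß (1 ng/ml) ± rifampin, or rifampin alone, or medium alone, for 4 h unless another time is stated. Supernatant counted by liquid scintillation. Release given as % of incorporated label. Inhibition = 100 x [(IL-1ß – medium) – (IL-1ß+rif – rif alone)]/(IL-1ß – medium).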
# [3] = test system: A549; assay: Immunomodulatory effect in human A549 cells assessed as reduction in IL-1-beta-induced [3H]arachidonic acid release measured after 4 hrs of IL1-beta challenge by liquid scintillation counting; assay type: functional, cell-based; procedure, shortened: as §1
# [4] = test system: A549; assay: Immunomodulatory effect in human A549 cells assessed as reduction in IL-1-beta-induced [3H]arachidonic acid release at 50 ug/ml measured after 2 hrs of IL1-beta challenge by liquid scintillation counting; assay type: functional; parameters: scale not given: the % may be the effect or the level left; procedure, shortened: as §1
# [5] = test system: A549; assay: Immunomodulatory effect in human A549 cells assessed as reduction in IL-1-beta-induced PGE2 formation at 100 ug/ml after 48 hrs by enzyme immunoassay; assay type: functional, cell-based
# Procedure, shortened: (§2)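 A549 cells seeded at 1.5 x 10^5/well and grown 24 h, then held overnight in serum- and antibiotic-free medium. Cells exposed to IL-1ß (1 ng/ml) with or without rifampin (10 to 100 µg/ml) in fresh medium for 48 h, with DMSO vehicle at most 0.1%. Cleared supernatants stored at –70°C. PGE2 measured by enzyme immunoassay, triplicate wells.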
# [6] = test system: A549; assay: Immunomodulatory effect in human A549 cells assessed as reduction in IL-1-beta-induced PGE2 formation at 50 ug/ml after 48 hrs by enzyme immunoassay; assay type: functional; parameters: scale not given: the % may be the effect or the level left; procedure, shortened: as §2
# [7] = test system: A549; assay: Immunomodulatory effect in human A549 cells assessed as reduction in IL-1-beta-induced [3H]arachidonic acid release at 50 ug/ml measured after 19 hrs of IL1-beta challenge by liquid scintillation counting; assay type: functional; parameters: scale not given: the % may be the effect or the level left; procedure, shortened: as §1
# [8] = test system: A549; assay: Immunomodulatory effect in human A549 cells assessed as reduction in basal release of [3H]arachidonic acid at 50 ug/ml up to 2 hrs by liquid scintillation counting; assay type: functional; parameters: scale not given: the % may be the effect or the level left
# Procedure, shortened: (§3)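 A549 cells prelabeled 4 h with [3H]AA at 0.5 µCi/ml, washed, then kept in serum-free medium with 1 mg/ml BSA, alone or with rifampin, with sampling at set times. Supernatant radioactivity counted by liquid scintillation and given as % of incorporated label. Incorporation estimated by subtracting supernatant counts after labeling from the radioactivity added. Two independent experiments, n = 5 per group.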
# [9] = Drug level in serum at 600 mg; assay type: ADME, cell-free
# [10] = test system: A549; assay: Immunomodulatory effect in human A549 cells assessed as reduction in basal release of [3H]arachidonic acid at 50 ug/ml up to 19 hrs by liquid scintillation counting; assay type: functional; parameters: scale not given: the % may be the effect or the level left; procedure, shortened: as §3
# [11] = test system: A549; assay: Immunomodulatory effect in human A549 cells assessed as inhibition of Ca2+ ionophore A23187 stimulated-[3H]arachidonic acid release measured after 45 mins of A23187 challenge by liquid scintillation counting; assay type: functional, cell-based
# [12] = test system: A549; assay: Immunomodulatory effect in human A549 cells assessed as reduction in IL-1-beta-induced PGE2 formation at 25 ug/ml after 48 hrs by enzyme immunoassay; assay type: functional; parameters: scale not given: the % may be the effect or the level left; procedure, shortened: as §2
# [13] = test system: A549; assay: Immunomodulatory effect in human A549 cells assessed as reduction in spontaneous release of [3H]arachidonic acid by liquid scintillation counting; assay type: functional, cell-based; procedure, shortened: as §3
# [14] = test system: A549; assay: Immunomodulatory effect in human A549 cells assessed as inhibition of Ca2+ ionophore A23187 stimulated-[3H]arachidonic acid release measured after 4 hrs of A23187 challenge by liquid scintillation counting; assay type: functional
# [15] = test system: A549; assay: Immunomodulatory effect in human A549 cells assessed as reduction in IL-1-beta-induced [3H]arachidonic acid release at 50 ug/ml measured after 6 hrs of IL1-beta challenge by liquid scintillation counting; assay type: functional; parameters: scale not given: the % may be the effect or the level left; procedure, shortened: as §1
# [16] = test system: A549; assay: Cytotoxicity against human A549 cells assessed as cell viability by neutral red uptake assay; assay type: cell-based
# Procedure, shortened: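 A549 cells in 96-well plates, after treatment, given neutral red at 0.05% final in fresh medium for 1 h. Cells washed with cold PBS containing Ca2+ and Mg2+, then dye extracted with Sorenson's citrate buffer-ethanol. Absorbance read at 540 nm. Viability taken as the absorbance ratio of treated to untreated cells.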
# [17] = test system: A549; assay: Inhibition of IL-1-beta-induced COX2 expression in human A549 cells at 50 ug/ml measured after 24 hrs of IL1-beta challenge by Western blot analysis; assay type: functional, cell-based
# Procedure, shortened: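 A549 cells (2 x 10^6 per 3-cm dish) grown 24 h, then 24 h in serum- and antibiotic-free medium. Treated with IL-1ß (1 ng/ml) ± rifampin (50 µg/ml) for 24 h, then lysed in SDS buffer and denatured at 95°C. Blocked in 5% milk/TBST, then rabbit anti-COX-2 (1:1,000) overnight at 4°C. HRP secondary used and detected by ECL, with β-actin as comparator and densitometry.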
smiles,measurement,setting,value
CO[C@H]1/C=C/O[C@@]2(C)Oc3c(C)c(O)c4c(O)c(c(/C=N/N5CCN(C)CC5)c(O)c4c3C2=O)NC(=O)/C(C)=C\C=C\[C@H](C)[C@H](O)[C@@H](C)[C@@H](O)[C@@H](C)[C@H](OC(C)=O)[C@@H]1C [RIFAMPIN],inhibition (INH),[1],5.5%
same,Activity,[2],Active
same,Activity,[3],Dose-dependent effect
same,Activity,[4],53%
same,Activity,[5],Dose-dependent effect
same,Activity,[6],59%
same,Activity,[7],95%
same,Activity,[8],47%
same,Drug uptake,[9],10 µg/mL
same,Activity,[10],34%
same,inhibition,[11],inactive
same,Activity,[12],45%
same,Activity,[13],Dose-dependent effect
same,inhibition (INH),[14],8.3%
same,Activity,[15],79%
same,Activity,[16],Non-toxic
same,inhibition,[17],inactive
